High-throughput results: PubChem, SRMLSC
This is one part of a sample in which hits are shown more often than they occur.
Fibroblast inh – blocks proliferation of human lung fibroblasts; LL 47 human lung fibroblast viability, ATP luminescence; active compounds read low; viability, % at 10 µM; actives 1.1% (n = 85,000); AID 719;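 active means viability at or below 50% in the single dose screen; inactive means viability above 50%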;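 further: compound exposure lasted 72 h before the ATP readout; 100% = median luminescence of untreated cell-only wells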
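Material: human lung fibroblast line LL 47, low passage; Evaluation: viability percentage against median untreated-cell control; Buffer or medium: 15% FBS in IMEM; Incubation: 72 h compound exposure at 37 °C after overnight plating; Dosing: 0.1% DMSO in all compound wells; Measured by: CellTiter-Glo luminescence.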
HCT116 PTEN-null – PTEN-deleted cell growth suppression; viability, % at 10 µM; HCT116 PTEN-null viability, CellTiter-Glo, 60 h; active compounds read low; actives 1.2% (n = 140,000);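 active means viability at or below a set limit, 4 SD under the median of all tested compounds, cut at about 3.7% in these data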;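 further: PTEN knockout HCT116 line with beta catenin targeted HCT116 as companion control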
HUVEC prolif 384 – inhibitors of human endothelial cell proliferation. actives 1.1% (n = 86,000). HUVEC proliferation, CellTiter-Glo luminescence, 72 h; active compounds read low. viability, % at 10 µM (by protocol). AID 648;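 active means viability at or below 30%; inactive means viability above 30%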;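 further: 100% = median luminescence of DMSO-only cell control wells on each plate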
bCat KO growth – beta-catenin-lacking colon tumor cell growth suppression | HCT116 beta-catenin knockout viability, CellTiter-Glo, 60 h; active compounds read low | viability, % at 10 µM | actives 1.5% (n = 140,000) | AID 818;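 active means viability at or under a set limit, the compound median less 4 SD, cut at about 6% in these data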;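 further: 0% = Hyamine 1622 control at 20 µM and 100% = untreated cell control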
H69AR inhibit – growth inhibitors of human H69AR lung tumor cells; H69AR lung tumor viability, ATP luminescence, 72 h; active compounds read low; viability, % at 10 µM; actives 6% (n = 85,000);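 active means viability at or below 40%; inactive means viability above 40%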;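 further: multidrug resistant small cell line overexpressing MRP-1 efflux transporter; 100% = mean luminescence of untreated control wells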
The depositor's hits bear a star; . = no result given.

SMILES | Fibroblast inh | HCT116 PTEN-null | HUVEC prolif 384 | bCat KO growth | H69AR inhibit
O=C/C(=C\Nc1ccc(Cl)cn1)c1nc2ccccc2o1 | 105 | 87 | 80 | 90 | 93
CC(=O)OCC(=O)[C@H]1CC[C@H]2[C@@H]3CCC4=CC(=O)CC[C@]4(C)[C@H]3CC[C@]12C | 93 | 88 | 54 | 81 | 78
COc1ccc(C2(O)CC3CCC(C2)N3c2nc(C)cc(C)c2C#N)cc1 (stereo not drawn) | 93 | 75 | 90 | 88 | 31*
Cc1cc(NC(=O)CN2C(=O)NC3(CCC(C)CC3)C2=O)no1 (stereo not drawn) | . | 93 | . | 91 | .
Cc1cc2c3c(c1)C1(C(=O)N3C(C)(C)CC2C)C(C#N)=C(N)Oc2n[nH]c(C)c21 (stereo not drawn) | 93 | 27 | 74 | 27 | 20*
Cc1noc(C)c1CSc1cc(C)c2ccccc2n1 | 90 | 80 | 97 | 92 | 22*
Cc1cccc(-c2nc(CSCC(=O)N3CCN(Cc4ccc5c(c4)OCO5)CC3)c(C)o2)c1 | 95 | 18 | 88 | 12 | 33*
Cc1ccc(Cl)cc1N1CCN(C(=O)Cc2cn(C)c3ccccc23)CC1 | 83 | 51 | 77 | 56 | 34*
N#C/C(=C\Nc1ccc2c(c1)OCCO2)c1nc(-c2ccccc2)cs1 | . | 58 | . | 56 | .
Cc1ccc(C(=O)/C=C/c2cn(CN3CCN(C)CC3)c3ccccc23)cc1 | 89 | 72 | 64 | 70 | 5.8*
COCCCNC(=O)c1cc2c(=O)n(C)c3ccccc3c2n1C | 101 | 63 | 70 | 70 | 24*
Cc1nc(N2CCN(Cc3nc4ccccc4[nH]3)CC2)c2oc3ccccc3c2n1 | 88 | 43 | 72 | 47 | 36*
O=C(CN1CCN(S(=O)(=O)c2ccc(F)cc2)CC1)Nc1ccc2c(c1)OCO2 | 48* | 98 | 91 | 107 | 116
O=C(CCCCn1c(=O)c2ccccc2n(CC(=O)Nc2cccc(F)c2)c1=O)NCc1ccco1 | 75 | 102 | 88 | 98 | 92
O=C(NC(=S)NCC1CCCO1)c1ccc([N+](=O)[O-])cc1 (stereo not drawn) | . | 96 | . | 96 | .
CCCCCOc1ccc(Br)cc1/C(C)=N/NC1=NCCN1 | 93 | 4 | 6.4* | 3.1* | 2.3*
CC(C)CC(=O)Nc1nc2ccc(S(=O)(=O)N3CCOCC3)cc2s1 | 80 | 36 | 67 | 39 | 27*
CC(=O)N1CCCc2cc(S(=O)(=O)N(CC(C)C)CC(C)C)ccc21 | 96 | 83 | 95 | 92 | 83
CCn1c(COc2ccccc2C)nnc1SCC(=O)CC(=O)Nc1ccccc1 | 108 | 81 | 85 | 74 | 93
C#CCn1c(=NC(=O)c2sc3ccccc3c2Cl)sc2cc(S(N)(=O)=O)ccc21 | . | 12 | . | 13 | .
N#Cc1ccc(-c2ccco2)nc1SCC(=O)c1ccc(Cl)cc1 | 93 | 69 | 38 | 68 | 6.2*
O=C(NCC1OCCc2ccccc21)c1ccc(NC(=O)c2cccc(Br)c2)cc1 (stereo not drawn) | . | 5 | . | 18 | .
COc1ccc(/C=C(/NC(=O)c2ccccc2)c2nc3ccccc3[nH]2)cc1OC | . | 98 | . | 86 | .
CCOc1ccc(N(CC(=O)N/N=C/c2ccc(OC(C)C)cc2)S(C)(=O)=O)cc1 | . | 86 | . | 92 | .
CC(C)Sc1nc(-c2cccs2)nc2c1c(=O)n(C)c(=O)n2C | 66 | . | 84 | . | 19*
SMILES | Fibroblast inh | HCT116 PTEN-null | HUVEC prolif 384 | bCat KO growth | H69AR inhibit
CCN(CC)S(=O)(=O)c1cccc(-c2nnc(SCC(=O)c3cc(C)n(C4CC4)c3C)o2)c1 | 88 | . | 97 | . | 67
CCN1CCN(c2cc(C)c3cc(NC(=O)c4ccc(OC)c(OC)c4)ccc3n2)CC1 | 42* | 23 | 65 | 8 | 19*
COc1cc(OC)c(C2=NOC(C(=O)Nc3cc(C)nn3-c3ccccc3)C2)cc1Cl (stereo not drawn) | 104 | 85 | 103 | 90 | 74
CC(C)C1Cc2c(sc3[nH]c(=S)n(Cc4ccccc4)c(=O)c23)CO1 (stereo not drawn) | 69 | 60 | 7.0* | 43 | 25*
CC(=O)n1nc(-c2ccccc2)nc1NCc1ccc(F)cc1 | 98 | 69 | 85 | 67 | 90
COc1cc(/C=C2/C(=O)NN(c3ccc(Cl)cc3)C2=O)ccc1OC(=O)c1ccco1 | . | 101 | . | 103 | .
COc1ccccc1C1CN=NC12CCCc1ccccc1C2=O (stereo not drawn) | . | 93 | . | 70 | .
COc1ccccc1CNCC(O)Cn1c2ccccc2c2ccccc21 (stereo not drawn) | . | 1.4* | . | 1.5* | .
